In paper PMC6896334 (Cell reports, 2019):
Residues, ends and D or L forms follow the SMILES beside them. *: point of attachment. Cbz = O=C(OCc1ccccc1)*

Experiments:
Id1 [1] = target: T1, Id1 (Mus musculus, UniProt P20067); experiment: Circular dichroism; format: binding; settings: AGX51 0–50 μM; AGXA 0–110 μM in DMSO
T1 sequence (P20067 1-148 isoform P20067-2): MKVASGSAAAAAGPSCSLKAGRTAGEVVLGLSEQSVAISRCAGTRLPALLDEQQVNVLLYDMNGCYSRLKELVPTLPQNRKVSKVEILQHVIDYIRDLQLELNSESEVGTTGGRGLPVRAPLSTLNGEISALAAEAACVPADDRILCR

[2] = target: T2, NanoLuc luciferase ID1 fusion protein (Homo sapiens, UniProt P41134); experiment: NanoBRET target engagement assay in permeabilized 293T cells; format: binding
T2 sequence (P41134 1-155): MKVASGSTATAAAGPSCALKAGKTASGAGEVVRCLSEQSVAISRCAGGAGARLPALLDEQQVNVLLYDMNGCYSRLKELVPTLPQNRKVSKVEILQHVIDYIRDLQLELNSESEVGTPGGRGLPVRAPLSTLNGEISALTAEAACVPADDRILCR
Outline: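 293T cells transfected with an N-terminal NanoLuc–ID1 fusion construct and plated 24 h later. Cells received 2 µM fluorescent tracer plus 0–60 µM competitor, then were permeabilised with digitonin (50 µg/mL). NanoBRET Nano-Glo substrate was added and the BRET ratio read, following the kit protocol for intracellular target engagement.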

ID1, ID2, ID3, and ID4 = experiment: Western blot for ID proteins in HCT116 cells; format: cell-based, human; settings: HCT116, 0–10 μM AGXA, 24 h
HCT116 cells = experiment: HCT116 cell viability; format: cell-based, human; settings: cell-based assays (HCT116 and 4T1)
Outline: (§1)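 MTT viability: cells seeded at 5000/well and left overnight, then exposed to the test compound for 24 h. MTT (5 mg/mL) was added for 4 h, medium removed and formazan dissolved in DMSO. Absorbance was read at 570 nm.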

[3] = tested on: choroidal neovascularization; experiment: Laser-induced choroidal neovascularization; format: in vivo, mouse; settings: intravitreal 1 μg dose, day 14
Outline: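 Female C57BL/6 mice aged 4–6 weeks had laser rupture of Bruch's membrane at three sites per eye. Test compounds (1 or 5 µg) or DMSO were given intravitreally. At day 14, choroidal flat mounts were stained with FITC-Griffonia simplicifolia lectin, and CNV area was measured by fluorescence image analysis by an observer masked to group.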

Id1 [4] = target: T1, Id1; experiment: Western blot for Id1 in 4T1 cells; format: cell-based; settings: 4T1, 0–20 μM AGXA, 24 h
Outline: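 4T1 cells were treated 24 h, collected by trypsinization, washed in PBS and lysed in sucrose/Tris pH 8.0/400 mM NaCl/MgCl2/0.5% NP40 buffer with protease inhibitors. Id1 immunoblots were quantified from 700 and 800 channel intensities, blank-subtracted and normalized to tubulin; IC50 reported from blots.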

Id1-E47 interaction = target: T3, Id1-E47 interaction (Mus musculus, UniProt P20067); experiment: In vitro electrophoretic mobility shift assay; format: biochemical; settings: data not shown
T3 sequence (P20067 1-148 isoform P20067-2): T1 sequence (P20067 1-148 isoform P20067-2)
Outline: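 Bacterially purified full-length E47 was mixed with a 32P-labelled E-box probe from the muscle creatine kinase enhancer, plus BSA, DTT, poly dI-dC, salmon sperm DNA and HeLa nuclear extract, with or without purified full-length Id1. Test compounds in DMSO (or DMSO alone) were added at rising concentrations for 30 min. Complexes were resolved on 5% native PAGE and autoradiographed.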

Id proteins = experiment: Degradation of Id proteins in cells; format: cell-based; settings: data not shown
Cell viability assays = format: cell-based; settings: data not shown
Outline: as §1

Id1 (59–104) = target: T4, Id1 (59–104) (Mus musculus, UniProt P20067); experiment: UV crosslinking of AGX51-XL2 to purified Id1 and mass spectrometry; format: binding; settings: UV light 20 minutes
T4 sequence (P20067 59-104): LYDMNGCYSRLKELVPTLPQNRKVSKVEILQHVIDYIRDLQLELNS
Outline: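 Purified Id1 (aa 59–104, 1 µg) was mixed in the dark with 19.7 ng of a benzophenone photoreactive test-compound analog in DMSO and UV-irradiated for 20 min, with a no-UV control. Samples were run in the dark on a 15% denaturing gel and silver stained. Bands were excised for mass spectrometry.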

E47 = target: T5, E47 (Homo sapiens, UniProt P15923); experiment: UV crosslinking of AGX51-XL2 to E47 and mass spectrometry; format: binding; settings: data not shown
T5 sequence (P15923 1-651 isoform P15923-2): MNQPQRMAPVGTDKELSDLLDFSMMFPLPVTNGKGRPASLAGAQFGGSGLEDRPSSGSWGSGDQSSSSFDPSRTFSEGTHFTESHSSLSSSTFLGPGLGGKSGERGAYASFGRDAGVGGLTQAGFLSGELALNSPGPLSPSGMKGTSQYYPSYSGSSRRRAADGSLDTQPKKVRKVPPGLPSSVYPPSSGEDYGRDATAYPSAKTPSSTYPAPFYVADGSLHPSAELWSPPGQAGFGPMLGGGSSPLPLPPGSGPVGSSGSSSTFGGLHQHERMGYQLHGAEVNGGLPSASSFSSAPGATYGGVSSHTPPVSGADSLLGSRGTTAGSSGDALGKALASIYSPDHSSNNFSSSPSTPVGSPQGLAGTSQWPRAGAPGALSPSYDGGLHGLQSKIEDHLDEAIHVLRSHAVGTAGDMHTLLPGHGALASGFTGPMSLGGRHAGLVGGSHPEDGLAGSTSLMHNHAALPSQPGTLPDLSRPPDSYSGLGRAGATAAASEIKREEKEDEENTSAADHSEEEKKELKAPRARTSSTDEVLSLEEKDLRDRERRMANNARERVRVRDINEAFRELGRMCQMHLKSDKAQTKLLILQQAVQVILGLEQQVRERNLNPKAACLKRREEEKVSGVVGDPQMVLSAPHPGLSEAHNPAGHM

FLAG-ID1 = target: T6, FLAG-ID1 (Homo sapiens, UniProt P41134); experiment: Ubiquitylation assay in HCT116 and U87 glioma cells; format: cell-based; settings: 60 μM AGX51 2 h, then 20 μM MG132 for 6 h
T6 sequence (P41134 1-155): T2 sequence (P41134 1-155)
Outline: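 HCT116 cells co-transfected with FLAG-tagged ID1 and HA-ubiquitin. After 36 h they were exposed to 60 µM test compound for 2 h, then 20 µM MG132 for a further 6 h. Cells were washed in ice-cold PBS, lysed in TBS (50 mM Tris pH 8.0, 150 mM NaCl) containing 2% SDS, and boiled for 10 min.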

6-chloro-2-methyl-N-(4-propoxyphenyl)quinolin-4-amine hydrochloride [AGXA]
effect on Id1 secondary structure (CD spectra) (Id1 [1]): greater activity than AGX51 | competition with the AGX51 tracer (BRET ratio) ([2]; 2 μM AGX51 tracer, 0–60 μM competitor, 50 μg/mL digitonin): more efficiently | ID1 protein levels relative to AGX51 (ID1, ID2, ID3, and ID4): reduced Id protein levels at lower concentrations than AGX51 | reduction in IC50 values relative to AGX51 (HCT116 cells): ~4 fold | area of CNV, AGXA compared with AGX51 [3]: worked better than AGX51 | Id1 protein levels relative to AGX51 (Id1 [4]): reduced Id protein levels at lower concentrations than AGX51

CC(C)c1ccc(NNC(=O)c2cc3ccccc3s2)cc1 [AGX8, N’-(4-isopropylphenyl)benzo[b]thiophene-2-carbohydrazide]
concentrations required to perturb Id1 in the EMSA assay, relative to AGX51 (Id1-E47 interaction): higher concentrations | concentrations required to degrade Id proteins in cells, relative to AGX51 (Id proteins): higher concentrations | IC50 in cell viability assays, relative to AGX51 (Cell viability assays): higher IC50

COc1ccccc1C(CCN(Cc1ccccc1)C(=O)CCOCCOCCNC(=O)CCC1=[N+]2C(=Cc3ccc(-c4ccc[nH]4)n3[B-]2(F)F)C=C1)c1ccc2c(c1)OCO2 (stereo not shown) [AGX51 tracer, 3-(17-(benzo[d][1,3]dioxol-5-yl)-14-benzyl-17-(2-methoxyphenyl)-3,13-dioxo-7,10-dioxa-4,14-diazaheptadecyl)-5,5-difluoro-7-(1H-pyrrol-2-yl)-5H-5λ4-dipyrrolo[1,2-c:2’,1’-f][1,3,2]diazaborinin-4-ium]
BRET ratio ([2]; tracer 0–4 μM, digitonin-permeabilized 293T cells): dose-dependent increase in the BRET ratio

O=C(NCCC(c1ccccc1)c1ccccc1)c1ccc(C(=O)c2ccccc2)cc1 [AGX51-XL2, 4-benzoyl-N-(3,3-diphenylpropyl)bezamide]
covalent binding to Id1 after UV exposure (Id1 (59–104)): covalently binding to Id1 at six residues (V73, P74, T75, P77, Q78, and R80) | covalent binding to E47 (E47): nor was there evidence of AGX51-XL2 binding to E47

CC(C)C[C@@H](C=O)NC(=O)[C@H](CC(C)C)NC(=O)[C@H](CC(C)C)NC(=O)OCc1ccccc1 [MG132] (Cbz-Leu-Leu-Leu-aldehyde)
ID1 ubiquitylation (FLAG-ID1): ID1 ubiquitylation was observed
